ChEMBL document CHEMBL1142887, “N-Phenyl-N'-(2-chloroethyl)ureas (CEU) as potential antineoplastic agents. Part 2: role of omega-hydroxyl group in the covalent binding to beta-tubulin” (2007)

Columns and labels:
[1] = system: M21; assay: Growth inhibition of M21 cells after 48 hrs; format: functional; settings: Homo sapiens, M21, 48 h
How it was run: (§1)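 NCI screening protocol. Cells in high-glucose DMEM with 5% bovine calf serum preincubated 24 h at 37 °C, 5% CO₂, then exposed 48 h to drug, final 10 to 0.3 µM (DMSO below 0.5%). TCA fixation, sulforhodamine B staining, absorbance at 585 nm against a plate fixed on treatment day to give growth inhibition and GI50. At least two experiments in triplicate.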

[2] = system: HT-29; assay: Growth inhibition of HT29 cells after 48 hrs; format: functional; settings: Homo sapiens, HT-29, 48 h; how it was run: as §1
[3] = system: MCF7; assay: Growth inhibition of MCF7 cells after 48 hrs; format: functional; settings: Homo sapiens, MCF7, 48 h; how it was run: as §1
[4] = system: M21 (human); assay: Cell cycle arrest in M21 cells by accumulation at S phase at 4 uM
[5] = system: M21 (human); assay: Cell cycle arrest in M21 cells by accumulation at S phase at 1.2 uM
[6] = system: M21 (human); assay: Induction of apoptosis in M21 cells at 1.2 uM
[7] = system: M21 (human); assay: Cell cycle arrest by accumulation at G0/G1 phase in M21 cells at 10 uM
[8] = system: M21 (human); assay: Induction of apoptosis in M21 cells at 10 uM
[9] = system: M21 (human); assay: Cell cycle arrest by accumulation at G2/M phase in M21 cells at 4 uM
[10] = system: M21 (human); assay: Cell cycle arrest in M21 cells by accumulation at G2/M phase at 1.2 uM
[11] = system: M21 (human); assay: Cell cycle arrest in M21 cells by accumulation at G0/G1 phase at 4 uM
[12] = system: M21 (human); assay: Induction of apoptosis in M21 cells at 4 uM
[13] = system: M21 (human); assay: Cell cycle arrest by accumulation at S phase in M21 cells at 10 uM
[14] = system: M21 (human); assay: Cell cycle arrest in M21 cells by accumulation at G0/G1 phase at 1.2 uM
[15] = system: HT-1080; assay: Cell cycle arrest by accumulation at G2/M phase in HT1080 cells at 10 uM; format: functional, Homo sapiens
How it was run: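 HT 1080 cells incubated with drug (dissolved in DMSO, 0.5% final DMSO in medium; DMSO control). Cells harvested, fixed in ice-cold ethanol, and 5 × 10⁵ cells per sample stained with propidium iodide 50 µg/mL plus RNase A 40 U/mL for 30 min at room temperature. Flow cytometry gave % apoptotic cells and % G0/G1, S and G2/M populations.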

[16] = system: M21 (human); assay: Cell cycle arrest by accumulation at S phase in M21 cells at 3 uM
[17] = system: M21 (human); assay: Cell cycle arrest by accumulation at G0/G1 phase in M21 cells at 3 uM
[18] = system: MDA-MB-231; assay: Alkylation of beta-tubulin in MDA-MB-231 cells at 5 uM by electrophoretic mobility shift assay after 48 hrs; format: cell-based; settings: Homo sapiens
[19] = system: M21 (human); assay: Cell cycle arrest by accumulation at G2/M phase in M21 cells at 3 uM
[20] = system: M21 (human); assay: Induction of apoptosis in M21 cells at 25 uM
[21] = system: M21 (human); assay: Induction of apoptosis in M21 cells at 3 uM
[22] = system: M21 (human); assay: Cell cycle arrest in M21 cells by accumulation at G2/M phase at 25 uM
[23] = system: M21 (human); assay: Cell cycle arrest in M21 cells by accumulation at S phase at 25 uM
[24] = system: M21 (human); assay: Cell cycle arrest in M21 cells by accumulation at G0/G1 phase at 25 uM

Compound	GI50 [1] [nM]	GI50 [2] [nM]	GI50 [3] [nM]	Activity [7] [%]	Activity [8] [%]	Activity [13] [%]	also measured
COCCc1cccc(NC(=O)NCCCl)c1	6000	4000	14000				
COCCCCc1cccc(NC(=O)NCCCl)c1	2000	1000	3000				
CCCCCCc1cccc(NC(=O)NCCCl)c1	1000	1000	1000				
COCCCc1cccc(NC(=O)NCCCl)c1	5000	4000	> 10000				
O=C(NCCCl)Nc1cccc(CCCCCO)c1				5.9	10.71	12.11	Activity [4]: 12.12%; Activity [5]: 16.65%; Activity [6]: 7.58%; Activity [9]: 70.24%; Activity [10]: 21.82%; Activity [11]: 7.57%; Activity [12]: 9.83%; Activity [14]: 54.35%
CCCCCc1cccc(NC(=O)NCCCl)c1			1000	7.85	8.59	13.28	Activity [15]: 68.06%; Activity [16]: 17.75%; Activity [17]: 15.06%; Activity [18]: 90%; Activity [19]: 60.78%; Activity [20]: 7.84%; Activity [21]: 6.16%; Activity [22]: 68.48%; Activity [23]: 15.23%; Activity [24]: 8.75%
CCCCCCCc1cccc(NC(=O)NCCCl)c1	1000	1000	2000				
COCc1cccc(NC(=O)NCCCl)c1	> 10000	> 10000	> 10000				
COCCCCCc1cccc(NC(=O)NCCCl)c1			1000	7.52	9.02	14.37	Activity [15]: 68.57%; Activity [16]: 19.98%; Activity [17]: 31.28%; Activity [18]: 81%; Activity [19]: 40.22%; Activity [20]: 8.63%; Activity [21]: 8.5%; Activity [22]: 70.84%; Activity [23]: 13.79%; Activity [24]: 6.74%
COc1cccc(NC(=O)NCCCl)c1	> 10000	> 10000	> 10000				
